A selection: hits, their analogues and other compounds. The true share with any hit is near 2.6%.
RanGTP-Impb inh: disruptors of Ran-importin-beta complex formation – biochemical, FRET, CFP-Ran, YFP-importin-beta, homogeneous, primary screen; inhibition, % (concentration not given with the values); cell-free CFP-Ran/YFP-importin-beta FRET ratio; 1.1% of 300,000 active; AID 2216;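 active means more than half of the replicate wells show a fall in the fluorescence ratio signal beyond about 16%, limit read from the data, passing the limit was not always enough; inconclusive means exactly half of the replicate wells pass the set limit; inactive means fewer than half of replicates pass the limit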
Runt-SMMHC FRET: Runt domain-CBFb-SMMHC interaction inhibition; Q01196+Q13951; Cerulean-Runt/Venus-CBFb-SMMHC FRET ratio 530/480, 1 h; inhibition, % at 20 µM; 0.74% of 220,000 active;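 active means mean inhibition across duplicate retests at 20 µM reaching about 50%, limit read from the data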;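 further: inhibitors lower the FRET ratio by blocking Runt binding to CBFb-SMMHC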
Target sequence (Q01196 whole entry, looked up, the tested form may be a part): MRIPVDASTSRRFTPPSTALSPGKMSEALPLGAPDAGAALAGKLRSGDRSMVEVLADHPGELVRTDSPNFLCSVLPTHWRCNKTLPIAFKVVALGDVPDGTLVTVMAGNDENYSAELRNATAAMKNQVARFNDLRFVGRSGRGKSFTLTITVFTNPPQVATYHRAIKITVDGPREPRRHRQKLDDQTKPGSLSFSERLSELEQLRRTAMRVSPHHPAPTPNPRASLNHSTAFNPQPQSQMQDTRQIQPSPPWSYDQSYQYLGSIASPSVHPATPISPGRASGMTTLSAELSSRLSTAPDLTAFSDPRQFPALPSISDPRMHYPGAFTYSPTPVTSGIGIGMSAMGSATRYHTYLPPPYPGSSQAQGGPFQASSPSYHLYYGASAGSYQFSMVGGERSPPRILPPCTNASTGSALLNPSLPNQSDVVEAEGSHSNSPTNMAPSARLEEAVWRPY
Target sequence (Q13951 whole entry, looked up, the tested form may be a part): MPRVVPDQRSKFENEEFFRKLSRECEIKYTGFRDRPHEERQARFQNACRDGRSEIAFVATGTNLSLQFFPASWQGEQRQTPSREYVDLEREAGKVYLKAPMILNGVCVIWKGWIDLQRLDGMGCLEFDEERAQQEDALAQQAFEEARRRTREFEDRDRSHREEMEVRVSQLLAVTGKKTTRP
IMP-1 inh: blocks Pseudomonas aeruginosa IMP-1 metallo-beta-lactamase | purified IMP-1, nitrocefin hydrolysis, epi-absorbance fluorescence | inhibition, % at 5.6 µM | 0.45% of 290,000 active;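 active means inhibition above the mean plus 3 SD of all compounds in the same screening run, cut at about 4.5% in these data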
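System: purified IMP-1; amount: IMP-1 0.2 nM before substrate addition; compound: single dose, 5.6 µM; times: 25 °C, 15 min preincubation, 25 min reaction; signal: Epi-absorbance via hydrolysed-nitrocefin quenching of white-plate fluorescence, 480/530 nm, EDTA stop; benchmarks: DMSO with and without IMP-1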
VIM-2 inh: blocks Pseudomonas aeruginosa VIM-2 metallo-beta-lactamase; purified VIM-2, nitrocefin hydrolysis, epi-absorbance fluorescence; inhibition, % at 5.6 µM; AID 1527; 0.89% of 290,000 active;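 active means inhibition above the mean of all tested compounds plus 3 SD, cutoff set per screening run, cut at about 7.5% in these data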;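 further: red hydrolysis product quenches plate fluorescence so inhibitors raise well fluorescence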
Runt-CBFb FRET: Runt domain-CBFb interaction inhibition; Q01196+Q13951; Cerulean-Runt/Venus-CBFb FRET ratio 530/480, 1 h; inhibition, % at 20 µM; 0.46% of 220,000 active; AID 1496;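 active means inhibition over about 50% at 20 µM in the single-dose screen, limit read from the data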
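Doses: 20 µM compound in 1% DMSO | Material: Cerulean-labeled Runt domain protein | Amount: Each fluorescent fusion protein 100 nM | Schedule: Two 1 h room-temperature incubations shielded from light | Measured by: FRET fluorescence | Evaluation: Loss of energy transfer signal | Controls: Unlabeled CBFb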
Numbers stand for hits.

For CCOc1ccc(CCNC(=O)Cc2ccc(NC3=NC4CS(=O)(=O)CC4S3)cc2)cc1OCC (stereo not drawn) the results were RanGTP-Impb inh inactive, IMP-1 inh inactive and VIM-2 inh inactive.
Screening CCCCN(C(=O)c1ccc(OC)c([N+](=O)[O-])c1)c1c(N)n(CCC)c(=O)[nH]c1=O returned RanGTP-Impb inh inactive, IMP-1 inh inactive and VIM-2 inh inactive.
CC(C)(C)C(=O)NC(=S)Nc1ccccc1C(=O)NC1CCCCC1 was read as RanGTP-Impb inh inactive, Runt-SMMHC FRET inactive, IMP-1 inh inactive, VIM-2 inh inactive and Runt-CBFb FRET inactive.
`CCC(C)c1ccc(NC(=O)COC(=O)c2nc3nccc(C)n3n2)cc1` (stereo not drawn) gave RanGTP-Impb inh inactive, Runt-SMMHC FRET inactive, IMP-1 inh inactive, VIM-2 inh inactive and Runt-CBFb FRET inactive.
`O=c1/c(=C/c2ccco2)sc2nc(-c3ccccc3Br)nn12` gave Runt-SMMHC FRET inactive, IMP-1 inh 5.2, VIM-2 inh inactive and Runt-CBFb FRET inactive.
Screening COc1ccc(C(=O)Nc2c(-c3cccs3)c(=O)c3ccccc3n2C)cc1 returned RanGTP-Impb inh inactive, Runt-SMMHC FRET inactive, IMP-1 inh inactive, VIM-2 inh inactive and Runt-CBFb FRET inactive.
O=C(NCCc1ccccc1)C(=O)c1c[nH]c2ccccc12 was read as RanGTP-Impb inh inactive, IMP-1 inh inactive and VIM-2 inh inactive.
`CC1C2=C(CC(C)(C)CC2=O)NC2=C1C(=O)CC(C)(C)C2` gave RanGTP-Impb inh 136, Runt-SMMHC FRET 86, IMP-1 inh inactive, VIM-2 inh inactive and Runt-CBFb FRET inactive.
`CC(=O)Nc1ccc(Nc2cc(C)nc3ccccc23)cc1` gave RanGTP-Impb inh inactive.
`Cc1oc(-c2ccc(Cl)cc2)nc1CS(=O)CC(=O)NC1CCCC1` (stereo not drawn) gave RanGTP-Impb inh inactive, IMP-1 inh inactive and VIM-2 inh inactive.
Screening CCc1ccc(CN2CCC(Oc3ccc(C(=O)N4CCCC4)cc3)CC2)cc1 returned RanGTP-Impb inh inactive, IMP-1 inh inactive and VIM-2 inh inactive.
Screening COCC1CCCN(C(=O)c2ccc3nc(Cc4cccc(Cl)c4)oc3c2)C1 (stereo not drawn) returned RanGTP-Impb inh inactive, IMP-1 inh inactive and VIM-2 inh inactive.
`O=C(CN(C(=O)CCC(=O)Nc1nccs1)c1ccccc1F)NCc1ccccc1` gave RanGTP-Impb inh inactive, IMP-1 inh inactive and VIM-2 inh inactive.
For CC1Cc2nc(SCC(=O)N3CCN(c4ccccc4)CC3)n(CCc3ccccc3)c(=O)c2S1 (stereo not drawn) the results were RanGTP-Impb inh inactive, Runt-SMMHC FRET inactive, IMP-1 inh inactive, VIM-2 inh inactive and Runt-CBFb FRET inactive.
Screening COC(=O)Cn1c2ccc(Cl)cc2c2nc(C)sc21 returned RanGTP-Impb inh inactive, Runt-SMMHC FRET inactive, IMP-1 inh inactive, VIM-2 inh inactive and Runt-CBFb FRET inactive.
`COc1cccc(/C=N/NC(=O)C(=O)N/N=C/c2cccc(OC)c2O)c1O` gave Runt-SMMHC FRET inactive, IMP-1 inh inactive, VIM-2 inh inactive and Runt-CBFb FRET inactive.
`Cc1cc(C)cc(Oc2nc3ccccn3c(=O)c2/C=C(\C#N)C(=O)NC2CCS(=O)(=O)C2)c1` (stereo not drawn) gave RanGTP-Impb inh inconclusive, Runt-SMMHC FRET 60, IMP-1 inh inactive, VIM-2 inh inactive and Runt-CBFb FRET 88.
Screening O=S(=O)(c1ccc(Cl)c(NC(=S)N/N=C/c2c(F)cccc2F)c1)N1CCOCC1 returned RanGTP-Impb inh inconclusive, Runt-SMMHC FRET inactive, IMP-1 inh inactive, VIM-2 inh 10.1 and Runt-CBFb FRET inactive.
For CCc1ccc(Nc2nc(C)cc(C)n2)cc1 the results were RanGTP-Impb inh inactive, IMP-1 inh inactive and VIM-2 inh inactive.
Screening CCOC(=O)Nc1c2ccccc2nc2ccccc12 returned RanGTP-Impb inh 131.2, Runt-SMMHC FRET 82.1, IMP-1 inh inactive, VIM-2 inh inactive and Runt-CBFb FRET 64.8.
CC(C)N1CCc2c(sc(NC(=O)c3ccc4ccccc4c3)c2C(N)=O)C1 was read as RanGTP-Impb inh 147.7, IMP-1 inh inactive and VIM-2 inh inactive.
For CC1(C)CC(=O)C2=C(C1)NC(=O)NC2c1ccccc1 (stereo not drawn) the results were RanGTP-Impb inh inactive, Runt-SMMHC FRET inactive, IMP-1 inh inactive, VIM-2 inh inactive and Runt-CBFb FRET inactive.
For CCn1c(SCC(=O)N2CCN(c3ccccc3)CC2)nc2c(c1=O)SC(C)C2 (stereo not drawn) the results were RanGTP-Impb inh inactive, Runt-SMMHC FRET inactive, IMP-1 inh 4.9 and VIM-2 inh inactive.
`COc1cccc(/C=C2/Sc3ccc(C(=O)NCCN4CCCC4)cc3NC2=O)c1` gave RanGTP-Impb inh inconclusive, IMP-1 inh inactive and VIM-2 inh 11.
For S=C(Nc1ccc(N2CCOCC2)cc1)Nc1ccc2nc(-c3ccco3)c(-c3ccco3)nc2c1 the results were RanGTP-Impb inh 20, Runt-SMMHC FRET inactive, IMP-1 inh inactive, VIM-2 inh inactive and Runt-CBFb FRET inactive.
Screening COc1ccc(-n2nc(C(=O)NCC(=O)NCCCN3CCOCC3)c3ccccc3c2=O)cc1OC returned RanGTP-Impb inh inactive, IMP-1 inh inactive and VIM-2 inh inactive.
`COC(=O)c1ccccc1SCc1csc(C)n1` gave RanGTP-Impb inh inactive, IMP-1 inh inactive and VIM-2 inh inactive.
CCC(C)c1c(O)nc(SCC(=O)Nc2ccccc2)[nH]c1=O (stereo not drawn) was read as RanGTP-Impb inh inactive, Runt-SMMHC FRET inactive, IMP-1 inh inactive, VIM-2 inh inactive and Runt-CBFb FRET inactive.
Cn1ccc(C(=O)OCC(=O)Nc2ccccc2Cl)n1 was read as RanGTP-Impb inh inactive, IMP-1 inh inactive and VIM-2 inh inactive.
For COc1cccc2c1C(=O)c1ccc3ccccc3c1C2=O the results were RanGTP-Impb inh inactive, Runt-SMMHC FRET inactive, IMP-1 inh 12.7, VIM-2 inh inactive and Runt-CBFb FRET inactive.
Screening COc1ccc2oc(=O)c(C(=O)N3CCN(C(=O)c4ccco4)CC3)cc2c1 returned RanGTP-Impb inh inactive, IMP-1 inh inactive and VIM-2 inh inactive.
`COc1ccc(C(=O)CC2OC(=O)c3ccccc32)cc1OC` (stereo not drawn) gave RanGTP-Impb inh inactive, Runt-SMMHC FRET inactive, IMP-1 inh 4.9, VIM-2 inh inactive and Runt-CBFb FRET inactive.
Screening CCC(=O)Nc1nc2c(OC)ccc(OC)c2s1 returned RanGTP-Impb inh inactive, Runt-SMMHC FRET inactive, IMP-1 inh 4.9, VIM-2 inh inactive and Runt-CBFb FRET inactive.
Screening CC(C)N1CCc2c(sc(NC(=O)c3ccc(C(=O)c4ccccc4)cc3)c2C(N)=O)C1 returned RanGTP-Impb inh 63.5, IMP-1 inh inactive and VIM-2 inh inactive.
For O=C1OC(c2ccccc2)c2ccc3ccccc3c21 (stereo not drawn) the results were RanGTP-Impb inh inactive, Runt-SMMHC FRET inactive, IMP-1 inh inactive, VIM-2 inh 9.5 and Runt-CBFb FRET inactive.
`COc1ccc2c(c1)cc1c(=O)n(CC(=O)NCCCN3CCOCC3)nc(C)n12` gave RanGTP-Impb inh inactive, IMP-1 inh inactive and VIM-2 inh inactive.
Screening COC(=O)C1=CNC=C(C(=O)OC)C1c1ccc(C(=O)OC)cc1 returned RanGTP-Impb inh inactive, Runt-SMMHC FRET 70.9, IMP-1 inh inactive, VIM-2 inh inactive and Runt-CBFb FRET inactive.
For COc1cccc(C2C3CN(C)CC=C3C(C#N)=C(N)C2(C#N)C#N)c1OC (stereo not drawn) the results were RanGTP-Impb inh 39, Runt-SMMHC FRET 62, IMP-1 inh inactive, VIM-2 inh inactive and Runt-CBFb FRET 74.
